# According to ChEMBL document CHEMBL4513216, “Probing the Open Global Health Chemical Diversity Library for Multistage-Active Starting Points for Next-Generation Antimalarials” (ACS Infect Dis, 2020):
# Test: Toxicity liver stage against HepG2, at 10uM
# Type: cell-based
# Design: test concentration 10 uM, cell line HepG2-A16-CD81EGFP
# Settings: human, HepG2-A16-CD81EGFP cells; read-out: INHIBITION
# Outline: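 Uninfected HepG2-A16-CD81EGFP cells, 3 × 10^3 per well, 1536-well, plated on prespotted compound at 10 μM final, parasite-free screening media added to match infected plates; puromycin 10 μM positive, DMSO 0.5% negative; run in parallel with 48 h PbLuc assay at 37 °C, 5% CO2; viability by CellTiter-Glo luminescence, normalized to controls.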
row,SMILES,cytotoxicity at 10 µM
1,COCC(=O)N[C@H](C)c1c(-c2ccc(Cl)cc2)noc1C(=O)O,1.05%
2,CC1=C[C@@H](CC#N)[C@H](C(C)C)C[C@H]1CC(=O)N1CCN(CCO)CC1,4.62%
3,O=S(=O)(NCCn1ccc(-c2ccccn2)n1)C1CC1,-1.04%
4,CC(=O)N1CCCC2(CCN(C(=O)c3nccnc3N)CC2)C1,3.47%
5,C[C@H]1C[C@H]2CN(S(=O)(=O)c3ccc(F)cc3)CC[C@@H]2O1,2.97%
6,CS(=O)(=O)N1CCCC12CCCN(C(=O)c1ccc3c(c1)OCO3)C2 (stereo not given),-144%
7,Cc1nocc1C(=O)N1CCc2c(CN(C)C)nn(C)c2C1,-0.567%
8,O=C(Cn1ccc2c(Cl)cccc21)N1CCCC1,0.583%
9,CC(C)CN1CCCC2(CCN(C(=O)c3cnccn3)C2)C1 (stereo not given),2.39%
10,CC(=O)N1CCc2nc(C3CCN(c4ncccn4)C3)ncc2C1 (stereo not given),-30%
11,CCc1cc(C(=O)N2CCC(O)(Cn3ccc4ccncc43)CC2)no1,-18.7%
12,COCCC(=O)N1CCC(c2nc(O)cc(-c3ccncc3)n2)C1 (stereo not given),-25%
13,CN(C)CC(=O)N1CC(c2nn(C)c3nccnc23)C1,-6.26%
14,NC(=O)CS(=O)(=O)Cc1csc(-c2ccc(F)cc2)n1,-4.95%
15,CN(CC(N)=O)Cc1csc(-c2ccc(F)cc2)n1,2.5%
16,CC(NCc1cccn1C)c1noc(-c2ccc(Cl)cc2)n1 (stereo not given),5.07%
17,CCC(C#N)NC(=O)CCNC(=O)C(C)(C)C (stereo not given),-1.55%
18,CS(=O)(=O)NCCNC(=O)c1ccc(OCc2ccccc2)nc1,4.43%
19,Cc1cnn(CCC(=O)NS(=O)(=O)N2CCc3ccccc32)c1,4.72%
20,Cc1nnc2n1CCN(c1nn3cc(C(C)(C)C)nc3s1)C2,-0.903%
21,COC(=O)N1CCCC(C(=O)Nc2nc(C)c(SC)s2)C1 (stereo not given),11.1%
22,COC(=O)c1ccc(Cl)c(CN(C)Cc2ncnn2C)c1,-7.81%
23,COC(=O)C(C)(C)S(=O)(=O)c1ccc(Br)cc1,5.25%

row,SMILES,cytotoxicity at 10 µM
1,c1cnn(CCNCc2cnc(N3CCCC3)nc2)c1,-9.46%
2,Cn1cc(CNCCn2cccn2)c(-c2cccnc2)n1,-2.34%
3,Cc1cc(CN2C[C@@H]3COC[C@]3(CNC(=O)c3ccno3)C2)no1,1.18%
4,Cc1cnc(N(C)CCCc2cnn(C)c2)nc1N(C)C,2.03%
5,O=C(Cn1cccn1)N1CCc2[nH]nc(-c3ccc4c(c3)OCO4)c2C1,-153%
6,CCNc1ncc(C2CC(=O)Nc3c2cnn3Cc2ccncc2)cn1 (stereo not given),-6.87%
7,CN1CCC(N(C)CCC(=O)N2CCN(Cc3cccc(F)c3)CC2)C1 (stereo not given),-3.41%
8,COc1ccc(C(C(=O)O)N2CCC(Cn3cccn3)CC2)cc1F (stereo not given),1.81%
9,CC(O)CCn1ccc2[nH]c(=O)c(C#N)cc2c1=O (stereo not given),5.66%
10,CSc1ccc(CN(CCO)C(=O)CCc2cccc(F)c2)cc1,2.93%
11,Cn1cc(-c2ccnc(NCC3CCN(Cc4ccccc4)C3)n2)cn1 (stereo not given),-130%
12,CC1(C)CN(c2cc(C3CC3)ncn2)C[C@]1(C)O,1.4%
13,COCCN(Cc1ccc(OC)nc1)Cc1cccs1,-7.28%
14,Cn1nccc1C(=O)N1CCOC(Cc2cccc(C(F)(F)F)c2)C1 (stereo not given),5.52%
15,Cc1cnn(CCNCC(=O)NCCOc2ccc(Cl)cc2)c1,-11.8%
16,Cc1cc(C(=O)N2CCOC(c3nc(C(C)C)n[nH]3)C2)c(C)s1 (stereo not given),-5.72%
17,Cc1ncc2c(n1)CN(CC(=O)Nc1cc(C)on1)CC2,-12.4%
18,O=C(Cc1cn2ccsc2n1)N1CCCC(n2cccn2)C1 (stereo not given),-13.6%
19,CC(C)C(C)(C#N)NC(=O)CN1CCC(c2ccnn2CCO)CC1 (stereo not given),-4.95%
20,CCOc1ccnc(N2CCN(C(=O)c3cc[nH]n3)CC2)n1,8.82%
21,Cc1cc(CN2CCN(CC(O)c3ccc4c(c3)OCO4)CC2)no1 (stereo not given),-7.82%
22,CNC(=O)CN1CCCC12CCN(C(=O)c1ccsc1)CC2,4.87%
